pIC50: −log10 of the molar value.
Legend:
Platelet [1] = experiment: Inhibition of ADP-induced platelet aggregation in human platelet rich plasma incubated 1 min prior ADP induction measured after 3 mins by Born's method using aggregometer; type: functional, cell-free; conditions: for pIC50: Homo sapiens, Platelet, Plasma
Procedure, shortened: (§1)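 Citrated (3.8% sodium citrate, 1:9) venous blood from healthy donors free of aspirin/NSAIDs for at least 14 days. PRP prepared by centrifugation, with PPP as the baseline blank. Compound in DMSO (below 0.5% final) added to 500 µL PRP 1 min before 10 µM ADP (final), at 37 °C. Aggregation is the maximum tracing height over at least 3 min, expressed as % inhibition versus vehicle. IC50 comes from non-linear regression, mean ± S.E.M., n = 3.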

Platelet [2] = experiment: Inhibition of ADP-induced platelet aggregation in human platelet rich plasma at 300 uM incubated 1 min prior ADP induction measured after 3 mins by Born's method using aggregometer relative to control; type: functional
Procedure, shortened: (§2)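 Human citrated PRP from drug-free healthy donors, with PPP as the blank, in an aggregometer at 37 °C. Compound added at 300 µM final in DMSO (below 0.5%) for 1 min, then 10 µM ADP final. Maximum aggregation tracing height read over at least 3 min and compared with the DMSO vehicle control.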

Platelet [3] = experiment: Inhibition of ADP-induced platelet aggregation in human platelet rich plasma assessed as platelet aggregation at 300 uM incubated 1 min prior ADP induction measured after 3 mins by Born's method using aggregometry relative to control; type: functional; set-up: scale not given: the % may be the effect or the level left; procedure, shortened: as §2
Platelet [4] = experiment: Inhibition of arachidonic acid-induced platelet aggregation in human platelet rich plasma incubated 1 min prior arachidonic acid induction measured after 3 mins by Born's method using aggregometer; type: functional, cell-free; conditions: for pIC50: Homo sapiens, Platelet, Plasma
Procedure, shortened: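 Citrated PRP from healthy volunteers free of aspirin/NSAIDs for at least 14 days, with PPP as the baseline blank. Compound in DMSO (below 0.5% final) preincubated 1 min in 500 µL PRP at 37 °C, then 0.5 mM arachidonic acid (final) added. Maximum aggregation height over at least 3 min gives % inhibition versus vehicle. IC50 by non-linear regression, mean ± S.E.M. of 3 experiments.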

Platelet [5] = experiment: Inhibition of ADP-induced platelet aggregation in human platelet rich plasma; type: functional, cell-free; procedure, shortened: as §1

Row | SMILES | inhibition (INH) (Platelet [1]) | inhibition at 300 µM (Platelet [2]) | Activity (Platelet [3]) | also measured
1 | CCSc1nc(NCc2ccccc2)c2ncn([C@@H]3O[C@H](CO)[C@@H](O)[C@H]3O)c2n1 | >50% | – | – | –
2 | CCCCCCNc1nc(SCC)nc2c1ncn2[C@@H]1O[C@H](CO)[C@@H](O)[C@H]1O | – | < 50% | 57% | –
3 | CCCCCCNc1nc(SCCC)nc2c1ncn2[C@@H]1O[C@H](CO)[C@@H](O)[C@H]1O | >50% | – | – | –
4 | CCCCCCNc1nc(SCCCC)nc2c1ncn2[C@@H]1O[C@H](CO)[C@@H](O)[C@H]1O | – | < 50% | 66% | –
5 | CCSc1nc(NC2CCCCC2)c2ncn([C@@H]3O[C@H](CO)[C@@H](O)[C@H]3O)c2n1 | >50% | – | – | –
6 | CCCSc1nc(NC2CCCCC2)c2ncn([C@@H]3O[C@H](CO)[C@@H](O)[C@H]3O)c2n1 | >50% | – | – | –
7 | CC(C)Sc1nc(NC2CCCCC2)c2ncn([C@@H]3O[C@H](CO)[C@@H](O)[C@H]3O)c2n1 | >50% | – | – | –
8 | CCCCSc1nc(NC2CCCCC2)c2ncn([C@@H]3O[C@H](CO)[C@@H](O)[C@H]3O)c2n1 | >50% | – | – | pIC50 (Platelet [1]): 4.08
9 | CCCCN(CCCC)c1nc(SCC)nc2c1ncn2[C@@H]1O[C@H](CO)[C@@H](O)[C@H]1O | – | < 50% | 77% | –
10 | CSc1nc(NCc2ccccc2)c2ncn([C@@H]3O[C@H](CO)[C@@H](O)[C@H]3O)c2n1 | – | < 50% | 52% | –
11 | CCCSc1nc(NCc2ccccc2)c2ncn([C@@H]3O[C@H](CO)[C@@H](O)[C@H]3O)c2n1 | >50% | – | – | –
12 | CCCCSc1nc(NCc2ccccc2)c2ncn([C@@H]3O[C@H](CO)[C@@H](O)[C@H]3O)c2n1 | >50% | – | – | –
13 | CSc1nc(NCc2ccc(C)cc2)c2ncn([C@@H]3O[C@H](CO)[C@@H](O)[C@H]3O)c2n1 | – | < 50% | 77% | –
14 | CCSc1nc(NCc2ccc(C)cc2)c2ncn([C@@H]3O[C@H](CO)[C@@H](O)[C@H]3O)c2n1 | – | < 50% | 88% | –
15 | COc1ccc(CNc2nc(SC)nc3c2ncn3[C@@H]2O[C@H](CO)[C@@H](O)[C@H]2O)cc1 | – | < 50% | 69% | –
16 | CCSc1nc(NCc2ccc(OC)cc2)c2ncn([C@@H]3O[C@H](CO)[C@@H](O)[C@H]3O)c2n1 | – | < 50% | 74% | –
17 | CCCSc1nc(NCc2ccc(OC)cc2)c2ncn([C@@H]3O[C@H](CO)[C@@H](O)[C@H]3O)c2n1 | >50% | – | – | –

Row | SMILES | inhibition (INH) (Platelet [1]) | inhibition at 300 µM (Platelet [2]) | Activity (Platelet [3]) | also measured
18 | CSc1nc(NCCc2ccccc2)c2ncn([C@@H]3O[C@H](CO)[C@@H](O)[C@H]3O)c2n1 | >50% | – | – | pIC50 (Platelet [1]): 4.44; inhibition (INH) (Platelet [4]): >50%; pIC50 (Platelet [4]): 5.52
19 | CCSc1nc(NCCc2ccccc2)c2ncn([C@@H]3O[C@H](CO)[C@@H](O)[C@H]3O)c2n1 | >50% | – | – | pIC50 (Platelet [1]): 4.54; inhibition (INH) (Platelet [4]): >50%; pIC50 (Platelet [4]): 4.52
20 | CCCSc1nc(NCCc2ccccc2)c2ncn([C@@H]3O[C@H](CO)[C@@H](O)[C@H]3O)c2n1 | >50% | – | – | pIC50 (Platelet [1]): 4.28; inhibition (INH) (Platelet [4]): >50%; pIC50 (Platelet [4]): 4.36
21 | CCCCSc1nc(NCCc2ccccc2)c2ncn([C@@H]3O[C@H](CO)[C@@H](O)[C@H]3O)c2n1 | >50% | – | – | pIC50 (Platelet [1]): 4.23; inhibition (INH) (Platelet [4]): < 50%
22 | OC[C@H]1O[C@@H](n2cnc3c(NCCc4ccccc4)nc(Sc4ccccc4)nc32)[C@H](O)[C@@H]1O | – | < 50% | 57% | –
23 | OC[C@H]1O[C@@H](n2cnc3c(NCCc4ccccc4)nc(SCc4ccccc4)nc32)[C@H](O)[C@@H]1O | – | < 50% | 57% | –
24 | COc1ccc(CCNc2nc(SC)nc3c2ncn3[C@@H]2O[C@H](CO)[C@@H](O)[C@H]2O)cc1 | >50% | – | – | –
25 | CCSc1nc(NCCc2ccc(OC)cc2)c2ncn([C@@H]3O[C@H](CO)[C@@H](O)[C@H]3O)c2n1 | >50% | – | – | pIC50 (Platelet [1]): 4.05
26 | CCCSc1nc(NCCc2ccc(OC)cc2)c2ncn([C@@H]3O[C@H](CO)[C@@H](O)[C@H]3O)c2n1 | >50% | – | – | –
27 | CCCCSc1nc(NCCc2ccc(OC)cc2)c2ncn([C@@H]3O[C@H](CO)[C@@H](O)[C@H]3O)c2n1 | >50% | – | – | pIC50 (Platelet [1]): 4.03
28 | COc1cccc(CCNc2nc(SC)nc3c2ncn3[C@@H]2O[C@H](CO)[C@@H](O)[C@H]2O)c1 | – | < 50% | 71% | –
29 | CCSc1nc(NCCc2cccc(OC)c2)c2ncn([C@@H]3O[C@H](CO)[C@@H](O)[C@H]3O)c2n1 | >50% | – | – | pIC50 (Platelet [1]): 4.42; inhibition (INH) (Platelet [4]): < 50%
30 | CCCSc1nc(NCCc2cccc(OC)c2)c2ncn([C@@H]3O[C@H](CO)[C@@H](O)[C@H]3O)c2n1 | >50% | – | – | pIC50 (Platelet [1]): 4.16
31 | CCCCSc1nc(NCCc2cccc(OC)c2)c2ncn([C@@H]3O[C@H](CO)[C@@H](O)[C@H]3O)c2n1 | – | < 50% | 85% | –
32 | CCSc1nc(NC(C)c2ccccc2)c2ncn([C@@H]3O[C@H](CO)[C@@H](O)[C@H]3O)c2n1 (some centres not stated) | >50% | – | – | –
33 | CSCCNc1nc(SCCC(F)(F)F)nc2c1ncn2[C@@H]1O[C@H](COP(=O)(O)OP(=O)(O)C(Cl)(Cl)P(=O)(O)O)[C@@H](O)[C@H]1O [CANGRELOR TETRASODIUM] | – | – | – | pIC50 (Platelet [5]): 9.40

Source: ChEMBL document CHEMBL2034940, “Synthesis of N6-alkyl(aryl)-2-alkyl(aryl)thioadenosines as antiplatelet agents” (Eur J Med Chem, 2012)
